Assay results: ChEMBL document CHEMBL3525918, “Utility of drug depletion-time profiles in isolated hepatocytes for accessing hepatic uptake clearance: identifying rate-limiting steps and role of passive processes” (Drug Metab Dispos, 2012)

Assays:
[1] = Apparent intrinsic clearance in Sprague-Dawley rat hepatocytes assessed per 10^6 cells at 0.1 to 10 uM up to 90 mins by conventional assay; format: ADME, cell-based, Hepatocyte; conditions: read-out: CLH(app)
Method in brief: (§1)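 Fresh rat hepatocytes from collagenase perfusion (viability >85%), three independent preparations. Drug at final 0.1–10 µM in Williams' medium E, 0.5% methanol, preincubated 5 min at 37°C, then mixed with hepatocytes (final 0.1–1 x 10^6 cells/mL) and shaken at 37°C. Ten time points up to 90 min, terminated by snap-freezing the whole cell-plus-medium matrix. LC-MS/MS quantitation; mono- or biexponential depletion fit gives kdep.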

[2] = (§2) Apparent intrinsic clearance in Sprague-Dawley rat hepatocytes assessed per 10^6 cells at 0.1 to 10 uM up to 90 mins by media-loss method; format: ADME, cell-based, Hepatocyte; conditions: Sprague-Dawley, read-out: CLH(app)
Method in brief: (§3)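 Freshly isolated rat hepatocytes (collagenase perfusion, >85% viable, three preparations), incubated with drug at final 0.1–10 µM at 37°C, 0.1–1 x 10^6 cells/mL, 0.5% methanol, alongside the whole-matrix assay. At time points up to 90 min the incubation was centrifuged 30 sec at 7000g, and the supernatant medium was snap-frozen and analysed by LC-MS/MS. Loss of drug from the medium was fitted mono- or biexponentially.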

[3] = Drug metabolism in Sprague-Dawley rat hepatocytes assessed per 10^6 cells at 0.1 to 10 uM up to 90 mins by conventional assay; format: ADME, cell-based, Hepatocyte; method in brief: as §1
[4] = Drug metabolism in Sprague-Dawley rat hepatocytes assessed per 10^6 cells at 0.1 to 10 uM up to 90 mins by media-loss method; format: ADME, cell-based, Hepatocyte; method in brief: as §3
[5] = tested on: Hepatocyte; test: as §2; format: ADME, cell-based; conditions: 1.5 h, 10 µM; method in brief: as §3

hepatocyte CLint at up to 10 µM [1] [µL/min/1e6 cells] | hepatocyte CLint at up to 10 µM [2] [µL/min/1e6 cells] | Km at 1.5 h, up to 10 µM [3] [µM] | Km at 1.5 h, up to 10 µM [4] [µM] | CLH(app) [5] [uL/min/10^6cells] | SMILES
3.3 | 1660 | – | – | – | CC(C)c1nc(N(C)S(C)(=O)=O)nc(-c2ccc(F)cc2)c1/C=C/[C@@H](O)C[C@@H](O)CC(=O)O [ROSUVASTATIN]
49.9 | 49.3 | – | – | – | CCOc1cc(CC(=O)N[C@@H](CC(C)C)c2ccccc2N2CCCCC2)ccc1C(=O)O [REPAGLINIDE]
46 | 68 | – | – | – | CC[C@H]1OC(=O)[C@H](C)[C@@H](O[C@H]2C[C@@](C)(OC)[C@@H](O)[C@H](C)O2)[C@H](C)[C@@H](O[C@@H]2O[C@H](C)C[C@H](N(C)C)[C@H]2O)[C@](C)(OC)C[C@@H](C)C(=O)[C@H](C)[C@@H](O)[C@]1(C)O [CLARITHROMYCIN]
– | – | 4.7 | – | – | CC(C)(C(=O)O)c1ccc(C(O)CCCN2CCC(C(O)(c3ccccc3)c3ccccc3)CC2)cc1 (stereo unspecified) [FEXOFENADINE]
7.1 | – | – | 13 | 1705 | O=C(O)C[C@H](O)C[C@H](O)/C=C/c1c(C2CC2)nc2ccccc2c1-c1ccc(F)cc1 [PITAVASTATIN]
26 | 35 | 3.5 | 5.5 | – | CC[C@H]1OC(=O)[C@H](C)[C@@H](O[C@H]2C[C@@](C)(OC)[C@@H](O)[C@H](C)O2)[C@H](C)[C@@H](O[C@@H]2O[C@H](C)C[C@H](N(C)C)[C@H]2O)[C@](C)(O)C[C@@H](C)C(=O)[C@H](C)[C@@H](O)[C@]1(C)O [ERYTHROMYCIN]
– | – | 1.3 | 0.43 | – | CC(C)c1c(C(=O)Nc2ccccc2)c(-c2ccccc2)c(-c2ccc(F)cc2)n1CC[C@@H](O)C[C@@H](O)CC(=O)O [ATORVASTATIN]
